This test can be described thus: calcium sensitization of cardiac fiber tension, mechanism study for cardiac RTF sensitizer project, porcine papillary fibers, force transducer (AID 602231). The following applies: Permeabilized pig cardiac fiber, Ca2+-tension pCa50 shift, at 10 µM; delta pCa50: stronger effect = higher value; maximal force change: measured here: effect on maximal fiber tension. Summed up: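 Assay system: Skinned porcine cardiac papillary muscle fibers. Medium: pH 7.0 buffer with Mg-ATP and EGTA. Reagent: free Ca2+ series, pCa 8.0–4.5. Dosing: 10 µM compound, 0.1% DMSO. Detection: fiber tension measured by force transducer. Evaluation: pCa50 shift versus DMSO. Controls: 0.1% DMSO-only run.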

Active and inactive are the calls of the source.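 Rule for the calls: active = calcium level giving half maximal force raised by at least 10% versus DMSO, meaning delta pCa50 at or below about -0.041; inactive = the rest.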

With `Cc1cccn2c(=O)c(/C=C3\SC(=S)N(CC(C)C)C3=O)c(NCCCOC(C)C)nc12`, the delta pCa50 was -0.003 (inactive) and the maximal force change is -9.9%.

Turning to `CCOC(=O)c1sc(N)c(C#N)c1COC(=O)CNC(=O)c1cc(OC)c(OC)c(OC)c1`, the delta pCa50 was -0.039 (inactive) and the maximal force change came to 3.3%.

`CCOC(=O)c1cc2n(c1N)-c1ccccc1C2=O`: the delta pCa50 was 0.01 (inactive) and the maximal force change was 2.13%.

Regarding `Cc1ccc(/C=C2\Oc3c(ccc(O)c3CN3CCN(CCO)CC3)C2=O)cc1`, the delta pCa50 was -0.027 (inactive) and the maximal force change is -0.5%.
